Screening data from PubChem BioAssay.
PG9 binder = small molecules binding HIV-1 gp120 antibody PG9. TR-FRET gp120-PG9 antibody binding. inhibition, % at 6.7 µM. 0.43% of 360,000 active. AID 624416; in the data active = inhibition above about 8.5%
Rev-erbA mod = modulators of human Rev-erb alpha DNA binding. activity, % at 10 µM. AID 1259318. 0.79% of 370,000 active. Rev-erbα–FITC-DNA binding, fluorescence polarization, 90 min;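 active = activity above about 14%, limit read from the data; passing the limit was not always enough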
Target sequence (P20393 whole entry, looked up): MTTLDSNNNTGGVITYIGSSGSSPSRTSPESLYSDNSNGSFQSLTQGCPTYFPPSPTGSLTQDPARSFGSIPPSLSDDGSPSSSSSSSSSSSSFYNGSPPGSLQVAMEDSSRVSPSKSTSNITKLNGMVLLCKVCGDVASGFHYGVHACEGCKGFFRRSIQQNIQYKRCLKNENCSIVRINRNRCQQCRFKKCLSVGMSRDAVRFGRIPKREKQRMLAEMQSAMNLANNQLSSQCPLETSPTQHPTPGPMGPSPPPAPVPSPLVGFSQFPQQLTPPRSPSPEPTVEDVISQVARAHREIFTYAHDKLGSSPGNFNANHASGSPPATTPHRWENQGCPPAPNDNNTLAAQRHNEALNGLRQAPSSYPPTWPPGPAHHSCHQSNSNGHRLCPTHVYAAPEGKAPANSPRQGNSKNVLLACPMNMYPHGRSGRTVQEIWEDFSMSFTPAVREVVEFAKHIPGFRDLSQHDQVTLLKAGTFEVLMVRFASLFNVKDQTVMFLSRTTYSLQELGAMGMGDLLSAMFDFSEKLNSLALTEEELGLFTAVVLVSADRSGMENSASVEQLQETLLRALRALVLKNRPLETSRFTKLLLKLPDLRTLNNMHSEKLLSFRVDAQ
NR2E3 ag-1 = activates human NR2E3 receptor; 0.35% of 360,000 active; inhibition of corepressor binding, % at 3.98 µM; CHO-S Gal4-NCOR/VP16-NR2E3 two-hybrid, luciferase;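 active = inhibition above the mean of all tested compounds plus 3 SD, cut at about 70% in these data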;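 also: higher means lower luciferase signal from less NR2E3 corepressor binding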
NR2E3 ag-2 = agonists of human nuclear receptor NR2E3. 0.12% of 320,000 active. inhibition of corepressor binding, % at 4.78 µM. Q9Y5X4. GST-NR2E3/biotin-RetCOR TR-FRET, 1536-well;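 active = percent inhibition above the cutoff of mean plus 3 SD of all tested compounds, set per screening campaign, cut at about 20% in these data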
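System: GST-tagged NR2E3 plus biotinylated RetCOR corepressor; Buffer or medium: pH 7.5 Tris-based buffer; Probe or stimulus: RetCOR corepressor, biotinylated, 7 nM; Doses: compound at 4.8 µM, single dose; Schedule: 5 h incubation at 4 °C; Technique: time-resolved FRET; Evaluation: percent inhibition of TR-FRET ratio; Replication: one well per compound, singlicate testing.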
rCAG binder = molecules binding r(CAG) RNA repeats; inhibition, % at 3 µM; AID 651821; r(CAG) RNA repeat, TO-PRO-1 dye displacement fluorescence; 1.3% of 370,000 active;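 active = inhibition above the plate cutoff, the mean of all test compounds on that plate plus 3 SD, cut at about 35% in these data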;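 also: higher means more dye released from RNA so lower well fluorescence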
rCAG binder conf = r(CAG) RNA repeat binding, confirmation; shares compounds with rCAG binder; TO-PRO-1 dye displacement fluorescence; 70% of 4,300 active; inhibition, % at 3 µM;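 active = inhibition above a per-plate cutoff, the mean inhibition of sample wells plus 3 SD, cut at about 35% in these data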;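 also: loss of TO-PRO-1 fluorescence as compound displaces dye from 1x1 AA loop RNA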
DNA CAG counter = disrupts DNA CAG TO-PRO-1 complex, flagging rCAG hits; shares compounds with rCAG binder; d(CAG) DNA oligo TO-PRO-1 dye displacement, fluorescence; inhibition, % at 3 µM; 94% of 4,300 active; AID 652068;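 active = inhibition above its plate's cutoff, the mean test-well inhibition plus 3 SD, cut at about 4.8% in these data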;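 also: hits displace the dye from DNA and so lower well fluorescence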
Large screens that a line does not name were inactive (follow-up assays come after a bar, where shown). Most compounds without a hit are left out; they make up all but 2.6% or so of the library.

Cc1cccc(OCC(=O)N/N=C/c2sc(=O)n(Cc3cccc(C(=O)O)c3)c2Cl)c1	rCAG binder 35 | rCAG binder conf 37 | DNA CAG counter 10
Cc1ccc(N2CC(C(=O)N/N=C/c3c(F)cccc3Cl)CC2=O)cc1 (stereo not given)	none
O=C(CCN1C(=O)/C(=C/c2cccs2)SC1=S)Nc1ccc(C(=O)O)cc1	rCAG binder 48.1 | rCAG binder conf 35.3 | DNA CAG counter 8.1
Cc1cc(NC(=O)Cc2cccs2)no1	rCAG binder 40 | rCAG binder conf 35 | DNA CAG counter 23
Cc1ccc([C@@H]2CC=C(C(=O)O)[C@H](c3ccccc3F)N2S(=O)(=O)c2ccccc2C)cc1	rCAG binder 51 (no result: NR2E3 ag-2) | rCAG binder conf 59 | DNA CAG counter 24
O=C(O)[C@H](Cc1ccccc1)NC(=O)C(c1ccccc1)(c1ccccc1)c1ccccc1	rCAG binder 38 | rCAG binder conf 53 | DNA CAG counter 13
Cc1ccc(S(=O)(=O)N2[C@@H](c3ccc(Br)cc3)C(C(=O)O)=C[C@H]2C(C)(C)C)cc1	rCAG binder 46.9 (no result: NR2E3 ag-2) | rCAG binder conf 54.3 | DNA CAG counter 15.7
Cc1ccc(-c2nn(-c3ccccc3)cc2C2CC(c3cccs3)=NN2C(=O)CCCC(=O)O)cc1 (stereo not given)	none
Cc1ccc(/C=C/C(=O)NC(=S)Nc2ccc(S(=O)(=O)Nc3cc(C)on3)cc2)cc1	rCAG binder 79.5 | rCAG binder conf 76.7 | DNA CAG counter 46.5
CC(CNC(=O)CN(C)CC(=O)Nc1ccccc1Br)c1ccccc1 (stereo not given)	none (no result: NR2E3 ag-2)
O=c1cc(O)cc2n1CCC2	none (no result: NR2E3 ag-2)
O=C1C(=Cc2cn(-c3ccccc3)nc2-c2ccc(OCc3ccccc3)cc2)SC(=S)N1CCS(=O)(=O)O	rCAG binder 59 (no result: NR2E3 ag-2) | rCAG binder conf 72 | DNA CAG counter 49
O=C1CSc2ccc(C(=O)N3CCCC(C(=O)N4CCOCC4)C3)cc2N1 (stereo not given)	none (no result: PG9 binder, NR2E3 ag-1, NR2E3 ag-2)
Cc1cc(C)c(CN2CCN(C(=O)Cn3ccc(N)nc3=O)CC2)c(C)c1	none
O=C(O)CN1C(=O)/C(=C\c2cc(Br)ccc2OCc2ccccc2Cl)SC1=S	rCAG binder 78 | rCAG binder conf 93 | DNA CAG counter 75
O=[N+]([O-])c1ccc(S(=O)(=O)Nc2ccncc2)cc1	none
O=C(Nc1ccc(Cl)c(Cl)c1)Nc1nc(-c2ccccc2)cs1	none
CCCCCCCCN1C(=O)[C@@H](CC(=O)N2CCC(c3ccccc3)CC2)C[C@@]2(C(=O)OC)C1=C[C@H](C(C)(C)C)O[C@@H]2C	none (no result: NR2E3 ag-1, NR2E3 ag-2)
O=c1oc2ccccc2c(Nc2ccccc2O)c1[N+](=O)[O-]	none
CC1CCc2c(sc(NC(=O)/C=C/c3cccs3)c2C(=O)O)C1 (stereo not given)	rCAG binder 45.6 | rCAG binder conf 66.5 | DNA CAG counter 26.3
COC(=O)Cn1c(=O)c(C(=O)CCl)c(N)n(Cc2ccccc2)c1=O	none
Cc1ccc(Cn2cc(CN3[C@H](c4ccccc4)COc4cc(Br)ccc4S3(=O)=O)nn2)cc1	rCAG binder 66.0 (no result: PG9 binder, NR2E3 ag-1, NR2E3 ag-2) | rCAG binder conf 50.5 | DNA CAG counter 19.1
COCCN(C(=O)COc1ccccc1)c1nnc(-c2cccnc2)s1	none
COc1cccc2nc3c(C(=O)NCCN(C)C)cccc3cc12	none (no result: NR2E3 ag-2)
Fc1cccc(Cc2c(-c3cccc(Br)c3)nc3ccc(Br)cn23)c1	rCAG binder 55 (no result: NR2E3 ag-2) | rCAG binder conf inactive | DNA CAG counter inactive
CCOC(=O)c1[nH]c2ccccc2c1NC(C)=O	none
O=C(NNC(=O)c1ccccc1O)c1ccc(Cl)c(S(=O)(=O)N2CCc3ccccc32)c1	rCAG binder 48.0 | rCAG binder conf 52.2 | DNA CAG counter 18.6
O=C(O)COc1ccc(NC(=O)c2ccc3c(c2)C(=O)N(Cc2ccccc2)C3=O)cc1	rCAG binder 47 | rCAG binder conf inactive | DNA CAG counter 6.2
CC1CCCCC1NC(=O)COC(=O)c1ccc2ccccc2n1 (stereo not given)	none
COc1ccccc1NC(=O)C(=O)NNS(=O)(=O)c1ccc2ccccc2c1	rCAG binder 38.2 | rCAG binder conf inactive | DNA CAG counter 6.1
CC1Cc2cc(/C=C3/SC(=S)NC3=O)ccc2O1 (stereo not given)	rCAG binder 37.2 | rCAG binder conf inactive | DNA CAG counter 5.9
